From PubChem
NALP1 inh: inhibitors of NALP1 inflammasome in yeast | S. cerevisiae NALP1/ASC/caspase-1 growth, X-gal OD620, 72 h | inhibition, % at 10 µM | 280,000 tested, 0.61% active | AID 2071; in the data active = inhibition mostly above about 24%, no sharp cut-off; inactive = mostly below about 32%
Calb FLC: affects C. albicans growth with fluconazole. C. albicans CaCi-2 + fluconazole, Alamar Blue growth, 48 h. AID 1979. 300,000 tested, 0.57% active. growth inhibition, % (no concentration beside the values);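 active = growth inhibition above about 58% in most replicates, limit read from the data, passing the limit was not always enough; inconclusive = exactly half the replicates above a set limit; inactive = most replicates below a set limit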;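 also: all wells also contain fluconazole at 8 µg/ml as a sub-toxic cotreatment; 0% = median of DMSO wells and 100% = median of geldanamycin control wells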
PolyA inhibitor: yeast polyadenylation inhibition | activity score, % at 12 µM | S. cerevisiae SKY197-pL101 polyadenylation reporter, beta-gal luminescence; efflux-impaired pdr1/pdr3 knockout yeast; score 100 = 6 SD above DMSO | 300,000 tested, 0.02% active;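 active = lowest replicate activity score at least 50, where 100 means six control SD above control mean; inconclusive = lowest score under 50 but half or more replicates reach 50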;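 also: yeast exposed to compound for 9 h at 30 °C; higher score means more reporter readthrough which indicates perturbed polyadenylation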
Lmaj promast: reduces viability of Leishmania major promastigotes | AID 1063 | 200,000 tested, 9% active | inhibition, % at 10 µM | resazurin fluorescence viability; in the data active = inhibition above about 50%;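 also: promastigotes grown with compound for 44 hours at 28 °C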
T cruzi repl: blocks replication of Trypanosoma cruzi | T. cruzi beta-gal in NIH3T3, luminescence, 90 h | AID 1885 | 300,000 tested, 1.4% active | inhibition, % (concentration not given with the values);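 active = mean inhibition across valid replicates above about 55%, limit read from the data; inconclusive = mean below that limit but half or more replicates reach it; inactive = mean below it, under half of replicates reach it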;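 also: signal also drops with host cell toxicity which is not excluded here; 0% = plate median of DMSO wells and 100% = zero luminescence signal; higher percent means less beta-gal luminescence so fewer parasites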
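Assay system: NIH/3T3 fibroblasts plus reporter T. cruzi. Amount: NIH/3T3 cells, 5,000 per well. Buffer or medium: DMEM, 2% fetal bovine serum. Doses: compound pinned at 50 nL/well, DMSO. Schedule: ≥90 h infection period, 3 h prior cell attachment. Signal: luminescent β-galactosidase signal after 60 min lysis. Read-out: parasite load inhibition, %.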
NALP3 yeast inh: inhibitors of NALP3 inflammasome in yeast; Yeast reconstituted NLRP3/ASC/caspase-1, beta-gal luminescence, 24 h; inhibition, % at 10 µM; 330,000 tested, 0.39% active;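 active = inhibition of 50% or more; inactive = inhibition below 50%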;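 also: plate controls were induced DMSO wells for no effect and uninduced yeast grown without galactose for full effect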
* = called active by the depositor; ? = inconclusive; . = not tested or not shown. Many of the other results were omitted from the sample, so hits are more common in it than they were.

SMILES	NALP1 inh	Calb FLC	PolyA inhibitor	Lmaj promast	T cruzi repl	NALP3 yeast inh
Cc1nc(-c2ccccc2)nc(Cl)c1Cl	33*	-11	-5	3	-14	-16
COc1cccc(-c2cnc(NCc3cc(Cl)ccc3O)n2C)c1	5	-38	-1	63*	6	6
O=C(COC(=O)c1cc(S(=O)(=O)N2CCCC2)ccc1O)Nc1ccccc1Br	.	.	.	.	.	-35
CCN1CCCC1CN(Cc1cc2c(C)cc(C)cc2[nH]c1=O)C(=O)NC1CCCCC1 (configuration not stated)	18	-2	12	59*	9	14
Cc1ccccc1NC(=O)c1cccc(Cn2cc(Br)c([N+](=O)[O-])n2)c1	11	-28	-5	17	48	9
Cc1ccsc1/C=N/NC(=O)CNC(=O)c1ccc(S(=O)(=O)N(C)C)cc1	0	1	3	52*	-9	-2
O=C(CSc1nc(N2CCOCC2)nc(N2CCOCC2)n1)Nc1cccc(C(F)(F)F)c1	13	-5	6	.	3	6
Cc1ccc(NC(=S)N2CCN(Cc3ccccc3)CC2)cc1	-1	-19	-12	-2	-24	24
COc1ccc(Nc2oc(COc3ccc(Cl)cc3)nc2C#N)cc1	4	-8	11	25	38	6
CC(NC(=O)COC(=O)c1ccc(N2CCCC2=O)cc1)c1ccc(F)cc1 (configuration not stated)	.	.	.	.	.	6
CCNC(=O)N1CCNC(=O)C1CC(=O)OC (configuration not stated)	11	-9	-5	-6	-7	-16
O=C(CSCc1ccc(Br)cc1)Nc1ccc(S(=O)(=O)N2CCOCC2)cc1	-2	-9	3	100*	10	-5
Cc1cccc(N2CCN(C(=O)Cc3ccc(-n4c(=O)[nH]c5ccsc5c4=O)cc3)CC2C)c1 (configuration not stated)	-1	4	4	56*	11	11
Cc1ccc(NC(=S)NCCN(C2CCCCC2)C2CCCC2)cc1	4	1	-13	34	27	9
Cc1nnc2sc(-c3cccc(NC(=O)c4ccc(-c5cccc(Cl)c5)o4)c3)nn12	.	.	.	98*	.	.
CN(C(=O)c1ccc(OC2CCN(CCc3ccccc3)CC2)cc1)C1CCCCC1	12	-4	-13	91*	36	15
COCCn1c(-c2ccccc2)cnc1SCC(=O)Nc1cccc2ccccc12	74*	?	-18	15	-1	11
COc1cc(C)c(NC(c2ccccc2)c2ccccc2)cc1OC	-4	39	-6	91*	3	13
CCN(CCCc1ccccc1)CCCc1ccccc1	40	.	16	95*	36	28
Cc1ccccc1Nc1cc(C)c2c(O)cccc2n1	56*	-8	-1	75*	19	30
Cc1nnc(N/N=C\c2ccc(-c3ccccc3[N+](=O)[O-])o2)n1N	6	-4	-23	58*	-11	.
CCc1ccc2oc(=O)cc(CN3CCN(Cc4ccccc4)CC3)c2c1	14	3	12	.	61*	19
c1ccc2c3n(nc2c1)CCCO3	.	.	.	.	.	14
O=S(=O)(c1ccc(Cl)s1)N1CCC(Cc2ccccc2)CC1	40*	7	-21	2	7	9
COC(=O)c1cc(CNC(=O)c2ccc(S(=O)(=O)N(C)c3ccccc3)cc2)ccc1OC	.	.	.	.	.	-4
SMILES	NALP1 inh	Calb FLC	PolyA inhibitor	Lmaj promast	T cruzi repl	NALP3 yeast inh
CCN(CC)S(=O)(=O)c1cc([N+](=O)[O-])ccc1NNC(=O)Nc1ccc(Cl)c(Cl)c1	5	-7	-9	100*	60*	18
O=C(c1ccc2nc(N3CCCCC3)sc2c1)N1CCN(Cc2ccc3c(c2)OCO3)CC1	34	-2	6	68*	22	33
CCNC(=S)N=Nc1c(O)n(Cc2ccc(Cl)cc2)c2ccccc12	19	19	-14	9	-3	22
CC(=O)c1cccc(CN(C)CC2CCCN(CCc3ccccc3C)C2)c1 (configuration not stated)	-8	-4	3	.	49	42
COc1cc([C@H]2[C@@H]3CCCC[C@]3(O)CCN2Cc2ccccc2F)ccc1O	10	1	9	3	2	-3
COc1cc(/C=C2/C(=O)c3cccc([N+](=O)[O-])c3C2=O)c(Br)cc1O	-19	.	.	100*	.	.
COc1ccccc1CC(=O)NNS(=O)(=O)c1ccccc1[N+](=O)[O-]	-8	30	2	-5	-9	12
O=C(CN1CCN(c2ccc(O)cc2)CC1)NC(c1ccccc1)c1ccccc1	28	114*	3	84*	12	9
C/C(=N\NC(=O)c1ccc([N+](=O)[O-])cc1Cl)c1ccccc1	6	-17	-8	5	?	5
Cc1sc(NC(=S)NC(=O)C2CCCCC2)c(C(N)=O)c1C	18	?	2	63*	-6	-2
O=C(Cc1ccc(NC2=NC3CS(=O)(=O)CC3S2)cc1)NCc1ccccc1Cl (configuration not stated)	-1	14	?	.	-6	12
CCn1c(=O)n(CC)c2cc(N3CCCC3)c(NC(=O)c3cc(Br)ccc3OC)cc21	8	25	-7	.	64*	9
CCCCCCCCCCCC1=C(O)C(=O)C=C(O)C1=O	.	92*	-5	.	-12	.
COc1ccc(/C(N)=N/OC(=O)c2c(-c3ccccc3Cl)noc2C)cc1OC	7	-3	-7	.	57*	8
O=C(CN1C2=NCCCN2c2ccccc21)c1cccs1	-3	-11	-10	-10	15	4
O=C(Nc1ccc(OCc2ccccc2Cl)cc1)c1cccnc1	4	114*	-19	.	0	22
